Source: PubChem BioAssay (several laboratories)
Hits are enriched below; roughly 2.7% of the tested compounds scored in any of these assays.
TPT1 inhibitor: C. albicans TPT1 enzyme inhibition; recombinant caTPT1, FP RNA substrate dephosphorylation; inhibition, % at 5 µM; 300,000 tested, 0.81% active; AID 1962;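 active = inhibition above the mean of all tested compounds plus 3 SD, set per screening campaign, cut at about 24% in these data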;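 also: plate controls were DMSO alone for no effect and ferristatin control at 100 nM for full effect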
PP1 inh: PP1-alpha (human) inhibition in PP5 counter-screen; P62136; inhibition, % at 6.7 µM; 320,000 tested, 0.9% active; purified PP1alpha, OMFP fluorescence;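 active = inhibition above the mean inhibition of all tested compounds plus 3 SD, computed separately for each screening campaign, cut at about 15% in these data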
Rpn11 block: inhibitors of human proteasome Rpn11. O00487. human 26S proteasome, Ub4-pepOG fluorescence polarization; 20S core pre-blocked with epoxomicin. inhibition, % at 20 µM. 360,000 tested, 0.59% active;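 active = inhibition at 20 µM, scaled to each plate's controls, above about 33%, limit read from the data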
CSN inh: inhibitors of human CSN-mediated cullin deneddylation; Purified CSN, SCF-Nedd8-OG deneddylation, fluorescence polarization; inhibition, % at 12.5 µM; 360,000 tested, 0.38% active;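 active = pattern-corrected inhibition above about 35%, with an unprinted fluorescence ratio check between 0.5 and 1.5, limit read from the data, passing the limit was not always enough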;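 also: 0% = enzyme with substrate and 100% = substrate without enzyme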
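Test system: purified human Csn5 enzyme expressed in HEK293T cells. Amount: 0.24 nM enzyme. Reagent: SCFSkp2-Nedd8OG substrate at 10 nM final. Schedule: 90 min incubation of compound, enzyme and substrate at room temperature. Detection: fluorescence polarization. Read-out: % inhibition of substrate cleavage by Csn5.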
NadD inh: inhibitors of Staphylococcus aureus NadD. 360,000 tested, 0.78% active. purified NadD enzyme, colorimetric absorbance read-out. inhibition, % at 20 µM; in the data active = inhibition above about 26%
HNF4A DNA FP: change in binding of human HNF4 alpha to DNA; HNF4a-FITC DNA binding, fluorescence polarization, 1 h; 360,000 tested, 0.3% active; activity change, % at 10 µM; P41235; in the data active = activity change above about 30%, passing the limit was not always enough
Target sequence (P41235 whole entry, looked up): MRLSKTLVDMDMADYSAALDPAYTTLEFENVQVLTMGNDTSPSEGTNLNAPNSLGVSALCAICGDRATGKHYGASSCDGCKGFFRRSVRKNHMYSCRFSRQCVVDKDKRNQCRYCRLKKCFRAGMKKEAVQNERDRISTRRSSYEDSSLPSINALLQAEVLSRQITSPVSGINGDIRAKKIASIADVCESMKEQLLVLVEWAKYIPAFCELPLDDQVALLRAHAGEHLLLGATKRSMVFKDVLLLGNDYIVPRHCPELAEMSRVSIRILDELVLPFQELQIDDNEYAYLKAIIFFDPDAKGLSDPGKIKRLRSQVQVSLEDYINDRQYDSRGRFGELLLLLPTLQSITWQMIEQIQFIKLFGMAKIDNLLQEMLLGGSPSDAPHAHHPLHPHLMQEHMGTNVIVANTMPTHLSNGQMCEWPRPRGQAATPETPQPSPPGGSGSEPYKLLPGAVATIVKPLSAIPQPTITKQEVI
NadD conf: NadD (S. aureus) inhibition, single concentration confirmation; shares compounds with NadD inh; purified S. aureus NadD, colorimetric enzyme assay; inhibition, % at 20 µM; 2,000 tested, 13% active; in the data active = inhibition mostly above about 42%, no sharp cut-off; inactive = mostly below about 42%
Starred values were filed as active, the others as inactive; / = no result shown.

SMILES	TPT1 inhibitor	PP1 inh	Rpn11 block	CSN inh	NadD inh	HNF4A DNA FP	NadD conf
O=C(Nc1nnc(-c2cccs2)o1)c1cc(-c2ccccc2)nc2ccccc12	-5	13	29	6	55*	1	51*
COc1ccc(Cc2nc3ccc(C(=O)N4CCN(C)C(C)C4)cc3o2)cc1OC (centres undefined)	-2	-2	9	-2	-5	-3	/
O=C(CSc1nnc(Cc2csc(Nc3cccc(Cl)c3)n2)o1)N1CCc2ccccc21	2	6	28	11	57*	8	19
CCNC(=O)c1cc2c(=O)n3cccc(C)c3nc2n(Cc2ccc(C)cc2)c1=N	2	-2	-1	-6	4	5	/
CCOc1ccc(CCN2C(=O)C(=O)N([C@@H](Cc3ccc(O)cc3)CN3CCC[C@@H]3CN3C(=O)C(=O)NC[C@@H]3Cc3ccccc3)C[C@@H]2Cc2ccccc2)cc1	/	/	20	1	29*	1	43
CC(=O)c1ccc(N2CCN(C(=O)CCCn3c(=S)[nH]c4cc5c(cc4c3=O)OCO5)CC2)cc1	-1	-3	12	5	46*	1	15
Cc1ccc(NC(=O)CSc2nc3ccc(Nc4nc(N5CCOCC5)nc(N5CCOCC5)n4)cc3s2)cc1	/	/	7	8	30*	-1	3
CCOC(=O)C1=CN(Cc2cccc(-c3ccc(F)cc3)c2)S(=O)(=O)N(C)C1C (centres undefined)	/	/	1	-4	-3	0	/
O=S(=O)(c1ccc(NC(=S)N/N=C/c2ccc(Oc3ccccc3)cc2)cc1)N1CCOCC1	-2	2	0	-5	28*	-1	-3
COc1ccc2c(c1)N(C)/C(=C1/SC(=NCc3ccccc3)N(c3ccccc3)C1=O)S2	3	-4	/	11	31*	19	17
COc1ccc(N2CSC3=C(C#N)C(c4cccs4)CC(=O)N3C2)cc1 (centres undefined)	6	4	3	0	2	1	/
CCn1c(=O)c(C(=O)NNC(=O)c2ccccc2F)c(O)c2ccccc21	-2	8	0	-7	7	4	/
Cc1cccc(Nc2n[nH]c(=S)s2)c1C	-1	-2	7	4	32*	-4	44
CC(C)CN1CC(C)C(=O)NC1=S (centres undefined)	/	/	-2	0	-2	2	/
CC(C)n1c(O)c(N=NC(=O)CNC(=O)Cc2ccc(Cl)cc2)c2ccccc21	1	1	4	4	-9	0	/
CCN1CCc2c(sc(N)c2C#N)C1	-2	-1	5	3	8	4	/
CCCn1c(SCC(=O)N2CCCC2=O)nc2ccccc2c1=O	/	/	-6	-1	-6	2	/
Cc1cc(-c2csc(NC(=O)c3ccccc3C(F)(F)F)n2)c(C)n1Cc1ccccc1	6	4	7	-6	33*	2	20
Nc1ccc2nc(CCCCCCc3nc4ccc(N)cc4[nH]3)[nH]c2c1	3	-2	3	-1	50*	-10	18
COc1cccc2cc(C(=O)OCc3ccccc3)c(=O)oc12	3	2	-10	0	-3	4	/
O=C(/C=C/c1ccco1)NC(=S)Nc1nc(-c2ccc3ccccc3c2)cs1	2	-4	8	8	30*	1	2
Cc1cc(C)cc(-n2c3nc4ccccc4nc3c3c(=O)n(Cc4ccco4)cnc32)c1	11	20*	19	22	33*	-8	9
O=C(COC(=O)c1c2c(nc3ccccc13)/C(=C\c1ccco1)CC2)NC1CCCC1	/	/	-7	32	64*	-37	51*
CN(CCC#N)C(=O)COC(=O)c1c2c(nc3ccccc13)/C(=C\c1ccco1)CC2	/	/	-1	41	42*	-27	58*
CCCCn1nnc(NC(=S)NC(=O)c2ccc(OCC)c([N+](=O)[O-])c2)n1	-2	0	-4	-2	2	-1	/
SMILES	TPT1 inhibitor	PP1 inh	Rpn11 block	CSN inh	NadD inh	HNF4A DNA FP	NadD conf
C(=N\Nc1nc2ccccc2[nH]1)/c1ccccc1	-1	-8	9	1	-1	1	/
Cc1cc(/C=N/NC(=O)C(O)(c2ccccc2)c2ccccc2)c(C)n1-c1ccc(C(=O)O)cc1	3	4	15	5	7	1	/
Cc1ccccc1OCc1nnc(SCC(=O)Nc2ccc3nc(SCC(=O)Nc4ccccc4)sc3c2)n1C	-2	17*	9	4	32*	5	3
Cc1cccc(NS(=O)(=O)c2ccc3[nH]c(=O)cc(C(=O)OC(C)C(=O)Nc4ccc([N+](=O)[O-])cc4)c3c2)c1 (centres undefined)	-7	10	6	-6	43*	3	41
CN1CCCC1CCNc1ccc2c(=O)c3ccccc3oc2c1 (centres undefined)	-5	5	-6	-3	-4	0	/
Cn1cnnc1Sc1cc(N2CCN(S(=O)(=O)c3ccc(Cl)c(Cl)c3)CC2)ccc1[N+](=O)[O-]	-2	5	-3	1	42*	2	10
S=C(Nc1ccc(Br)cc1)N1CCN(c2ccccn2)CC1	1	3	-3	0	-8	4	/
O=[N+]([O-])c1ccc(NNS(=O)(=O)c2cc(Cl)ccc2Cl)nc1	/	/	12	4	5	11	/
CCCCCCSc1ccc(-c2nc3ccc(C)cn3c2NC2CCCCC2)cc1	-3	4	8	7	5	6	/
O=C(Nn1cnnc1)c1cc(-c2ccccn2)nc2ccccc12	3	-5	16	0	-5	2	/
